# From ChEMBL document CHEMBL3992565, “Discovery of [1,2,3]Triazolo[4,5-d]pyrimidine Derivatives as Novel LSD1 Inhibitors” (ACS Med Chem Lett, 2017)
# The source made the active and inactive calls. The rule behind the calls is not given here.
# Key:
# [1] = system: MGC-803; assay: Antimigratory activity against human MGC803 cells assessed as decrease in N-cadherin level at 0.5 to 2 uM after 24 hrs by Western blot method; format: functional, cell-based
# In short: (§1)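 MGC-803 cells were exposed for 24 h to three low concentrations. E-cadherin (epithelial marker) and N-cadherin (mesenchymal marker) were then probed by Western blot. Data are mean ± SD from at least three experiments.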
# [2] = species on record: Homo sapiens; assay: Activity at histone lysine methyltransferase in human MGC803 cells assessed as effect on H3K4me3 level up to 4 uM after 5 days by Western blot method; format: cell-based
# In short: (§2)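 MGC-803 gastric cancer cells, which overexpress LSD1, were treated at the indicated concentrations. Several histone methylation marks were then probed by Western blot. Each experiment was run independently at least three times.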
# [3] = target: T1, MAO-B (Homo sapiens, UniProt P27338); assay: Inhibition of MAO-B (unknown origin) at 1 uM using luciferin-derived luminogenic substrate by MAO-Glo assay relative to control; conditions: MAO-B enzyme (unknown origin), probe luciferin-derived luminogenic substrate
# T1 sequence (P27338 whole entry): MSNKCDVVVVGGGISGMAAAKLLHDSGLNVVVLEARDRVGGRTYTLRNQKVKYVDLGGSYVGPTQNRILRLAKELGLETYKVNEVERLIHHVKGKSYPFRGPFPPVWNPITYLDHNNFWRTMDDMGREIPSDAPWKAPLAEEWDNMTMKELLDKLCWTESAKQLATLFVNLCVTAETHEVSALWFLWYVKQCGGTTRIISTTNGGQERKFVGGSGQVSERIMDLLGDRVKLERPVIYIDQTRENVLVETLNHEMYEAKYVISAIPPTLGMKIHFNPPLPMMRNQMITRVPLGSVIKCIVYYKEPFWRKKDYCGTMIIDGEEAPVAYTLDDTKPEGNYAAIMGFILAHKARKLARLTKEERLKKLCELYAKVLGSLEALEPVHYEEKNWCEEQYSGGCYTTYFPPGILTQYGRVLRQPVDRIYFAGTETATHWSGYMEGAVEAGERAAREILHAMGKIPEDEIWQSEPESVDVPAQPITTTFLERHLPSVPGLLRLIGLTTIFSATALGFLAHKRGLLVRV
# [4] = system: MGC-803; assay: Antimigratory activity against human MGC803 cells assessed as accumulation of E-cadherin at 0.5 to 2 uM after 24 hrs by Western blot method; format: functional, cell-based; in short: as §1
# [5] = species on record: Homo sapiens; assay: Activity at histone lysine methyltransferase in human MGC803 cells assessed as effect on H3K9me1 level up to 4 uM after 5 days by Western blot method; format: cell-based; in short: as §2
# [6] = target: T1, MAO-B; assay: Inhibition of MAO-B (unknown origin) at 10 uM using luciferin-derived luminogenic substrate by MAO-Glo assay relative to control; conditions: MAO-B enzyme (unknown origin), probe luciferin-derived luminogenic substrate
# [7] = species on record: Homo sapiens; assay: Activity at histone lysine methyltransferase in human MGC803 cells assessed as effect on H3K9me2 level up to 4 uM after 5 days by Western blot method; format: cell-based; in short: as §2
# [8] = species on record: Homo sapiens; assay: Activity at histone demethylase in human MGC803 cells assessed as effect on H3K9me2 level up to 4 uM after 5 days by Western blot method; format: cell-based; in short: as §2
# [9] = species on record: Homo sapiens; assay: Activity at histone demethylase in human MGC803 cells assessed as effect on H3K9me1 level up to 4 uM after 5 days by Western blot method; format: cell-based; in short: as §2
# [10] = target: T2, MAO-A (Homo sapiens, UniProt P21397); assay: Inhibition of MAO-A (unknown origin) at 1 uM using luciferin-derived luminogenic substrate by MAO-Glo assay relative to control; conditions: MAO-A enzyme (unknown origin), probe luciferin-derived luminogenic substrate
# T2 sequence (P21397 whole entry): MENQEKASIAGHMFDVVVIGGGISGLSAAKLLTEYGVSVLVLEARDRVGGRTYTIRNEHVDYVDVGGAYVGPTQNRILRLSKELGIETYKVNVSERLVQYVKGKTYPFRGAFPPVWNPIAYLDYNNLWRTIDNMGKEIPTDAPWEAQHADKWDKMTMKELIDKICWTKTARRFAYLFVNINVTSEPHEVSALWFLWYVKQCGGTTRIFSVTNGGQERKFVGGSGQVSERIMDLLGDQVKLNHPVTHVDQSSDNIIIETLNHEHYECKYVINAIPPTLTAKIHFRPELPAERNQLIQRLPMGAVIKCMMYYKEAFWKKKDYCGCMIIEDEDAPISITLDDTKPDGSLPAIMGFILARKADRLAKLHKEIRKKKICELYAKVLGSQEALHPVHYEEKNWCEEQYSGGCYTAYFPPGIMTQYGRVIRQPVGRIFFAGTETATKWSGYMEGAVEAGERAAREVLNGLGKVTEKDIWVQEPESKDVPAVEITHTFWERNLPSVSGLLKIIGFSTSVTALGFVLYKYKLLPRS
# [11] = system: MGC-803; assay: Antimigratory activity against human MGC803 cells at lower concentration after 24 hrs by Hoechst 33258 staining based transwell assay; format: functional, cell-based
# In short: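 Migration was measured by transwell assay read by high content analysis. MGC-803 cells were treated for 24 h at three low concentrations. Data are mean ± SD from at least three independent experiments, with significance at p < 0.01.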
# [12] = target: T2, MAO-A; assay: Inhibition of MAO-A (unknown origin) at 10 uM using luciferin-derived luminogenic substrate by MAO-Glo assay relative to control; conditions: MAO-A enzyme (unknown origin), probe luciferin-derived luminogenic substrate
# [13] = system: MGC-803; assay: Antiproliferative activity against human MGC803 cells after 5 days by MTT assay; conditions: MGC-803, 120 h
# [14] = species on record: Homo sapiens; assay: Activity at histone demethylase in human MGC803 cells assessed as effect on H3K4me3 level up to 4 uM after 5 days by Western blot method; format: cell-based; in short: as §2
# [15] = system: MGC-803; assay: Effect on LSD1 expression in human MGC803 cells up to 4 uM after 5 days by DAPI staining based immunofluorescence assay; format: cell-based; conditions: mgc-803, 120 h
# In short: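 MGC-803 cells were seeded in 96-well plates and treated for 5 days at the indicated concentrations. LSD1 was stained by immunofluorescence, with DAPI used for cell counting. Each well was scored over 12 fields by high content analysis. Data are mean ± SD from at least three experiments.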
# [16] = target: T3, Lysine-specific histone demethylase 1A (Homo sapiens, UniProt O60341); conditions: 600 uM
# [17] = target: T3, Lysine-specific histone demethylase 1A; assay: Inhibition of full length recombinant LSD1 (unknown origin) expressed in Escherichia coli […] using H3K4me2 as substrate by fluorescence assay
SMILES,Activity [1],Activity [2],inhibition at 1 µM [3] [%],Activity [4],Activity [5],inhibition at 10 µM [6] [%],Activity [7],Activity [8],Activity [9],inhibition at 1 µM [10] [%],Activity [11],inhibition at 10 µM [12] [%],IC50 [13] [µM],Activity [14],Activity [15],inhibition [16],IC50 [17] [µM]
c1ccc(CSc2nc(Sc3ccccn3)c3nnn(Cc4ccccc4)c3n2)cc1,Active,inactive,11,Active,inactive,39,inactive,inactive,inactive,34,Active,59,7.64,inactive,Non-Toxic,–,–
O=C(O)c1ccc(CN2CCC(CN[C@@H]3C[C@H]3c3ccccc3)CC2)cc1 [GSK2879552],–,–,–,–,–,–,–,–,–,–,–,–,> 125,–,–,inactive,0.041
